# Test results taken from ChEMBL document CHEMBL2331413, “Novel in vivo active anti-malarials based on a hydroxy-ethyl-amine scaffold” (Bioorg Med Chem Lett, 2013).
# pIC50: −log10 of the molar value. Activity calls are given as the source filed them. The calls are words filed in the database; no cut-off is given here.
# Key:
# Plasmodium falciparum [1] = assay: Antimalarial activity against chloroquine-resistant Plasmodium falciparum K1 infected in RBC by [3H]hypoxanthine incorporation assay in presence of 0.5 % albumax; assay type: functional, organism-based
# Plasmodium falciparum [2] = assay: Antimalarial activity against chloroquine-resistant Plasmodium falciparum K1 infected in RBC by [3H]hypoxanthine incorporation assay in presence of 50 % serum; assay type: functional, organism-based
# Plasmodium berghei [3] = assay: Antimalarial activity against GFP-transfected Plasmodium berghei ANKA in mouse blood assessed as inhibition of schizont maturation compound incubated for 16 hrs followed by 8 hrs of [3H]hypoxanthine incorporation; assay type: functional, organism-based
# Plasmodium falciparum [4] = assay: Antimalarial activity against chloroquine-sensitive Plasmodium falciparum NF54 infected in RBC after 72 hrs by [3H]hypoxanthine incorporation assay in presence of 0.5 % albumax; assay type: functional, organism-based
# [5] = Metabolic stability in mouse liver microsomes; assay type: ADME, Microsome; conditions: read-out: Stability
# Outline: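 In vitro metabolic stability was measured with a mouse liver microsomal preparation and expressed as intrinsic clearance in µl/(min mg).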
# Plasmodium falciparum [6] = assay: Antimalarial activity against chloroquine-sensitive Plasmodium falciparum NF54 infected in RBC after 24 hrs by [3H]hypoxanthine incorporation assay in presence of 0.5 % albumax; assay type: functional, organism-based
# Plasmodium falciparum [7] = assay: Antimalarial activity against chloroquine-sensitive Plasmodium falciparum NF54 infected in RBC after 72 hrs by [3H]hypoxanthine incorporation assay in presence of 50 % serum; assay type: functional, organism-based
# Plasmodium falciparum [8] = assay: Antimalarial activity against chloroquine-sensitive Plasmodium falciparum NF54 infected in RBC after 48 hrs by [3H]hypoxanthine incorporation assay in presence of 0.5 % albumax; assay type: functional, organism-based
# Plasmodium berghei [9] = assay: Antimalarial activity against GFP-transfected Plasmodium berghei ANKA in mouse blood assessed as inhibition of schizont maturation after 72 hrs by [3H]hypoxanthine incorporation assay; assay type: functional, organism-based
# Plasmodium berghei [10] = assay: Antimalarial activity against GFP-transfected Plasmodium berghei ANKA in mouse blood assessed as inhibition of schizont maturation after 48 hrs by [3H]hypoxanthine incorporation assay relative to control; assay type: functional, organism-based
Compound,pIC50 (Plasmodium falciparum [1]),pIC50 (Plasmodium falciparum [2]),pIC50 (Plasmodium berghei [3]),pIC50 (Plasmodium falciparum [4]),microsomal CLint [5] [µL/min/mg],pIC50 (Plasmodium falciparum [6]),pIC50 (Plasmodium falciparum [7]),pIC50 (Plasmodium falciparum [8]),Activity (Plasmodium berghei [9]),Activity (Plasmodium berghei [10])
C[C@@H](NC[C@@H](O)[C@H](Cc1ccccc1)NC(=O)c1ccc(N2CCN(C)CC2)cc1)c1ccccc1,7.72,7.49,< 6.30,8.06,80,< 6.30,8.07,–,–,–
CCN(CC)Cc1ccc(Nc2ccc(C(=O)N[C@@H](Cc3ccccc3)[C@H](O)CN[C@H](C)c3ccccc3)cc2)cc1O,–,–,–,> 8.11,–,7.19,8.05,7.82,–,–
C[C@@H](NC[C@@H](O)[C@H](Cc1ccccc1)NC(=O)c1ccc(CN2CCCCC2)c(O)c1)c1ccccc1,> 8.11,8.11,–,8.31,–,–,8.23,–,–,–
CCCN(CCC)C(=O)c1cccc(C(=O)N[C@@H](Cc2ccccc2)[C@H](O)CN[C@H](C)c2ccccc2)c1,–,–,< 6.30,8.70,> 1250,< 6.30,8.00,> 8.51,–,–
CCCN(CCC)Cc1cc(C(=O)N[C@@H](Cc2ccccc2)[C@H](O)CN[C@H](C)c2ccccc2)ccc1O,–,–,< 6.30,6.93,–,6.82,6.48,7.08,–,–
C[C@@H](NC[C@@H](O)[C@H](Cc1ccccc1)NC(=O)c1ccc(Nc2ccc(CN3CCCCC3)c(O)c2)cc1)c1ccccc1,–,–,6.76,8.44,415,7.60,8.48,> 8.11,–,–
CN1CCN(c2ccc(C(=O)N[C@@H](Cc3ccccc3)[C@H](O)CNCc3ccc(O)c(CN4CCCCC4)c3)cc2)CC1,7.44,7.55,–,6.92,–,6.80,7.24,6.99,–,–
CN1CCN(c2ccc(C(=O)N[C@@H](Cc3ccccc3)[C@H](O)CNCc3ccc(O)c(CN4CCCC4)c3)cc2)CC1,–,–,–,< 6.30,–,< 6.30,6.53,< 6.30,–,–
CCCN(CCC)Cc1cc(C(C)NC[C@@H](O)[C@H](Cc2ccccc2)NC(=O)c2ccc(N3CCN(C)CC3)cc2)ccc1O (stereo not given in full),–,–,–,7.05,–,7.05,7.21,7.12,–,–
CCN(CC)Cc1cc(Nc2ccc(C(=O)N[C@@H](Cc3ccccc3)[C@H](O)CNC3CCCC3)cc2)ccc1O,7.27,7.36,–,7.11,–,–,7.29,–,–,–
C[C@@H](NC[C@@H](O)[C@H](Cc1ccccc1)NC(=O)c1cccc(O)c1CN1CCCCC1)c1ccccc1,–,–,< 6.30,8.31,–,6.63,8.23,> 8.11,–,–
CCN(CC)Cc1cc(C(=O)N[C@@H](Cc2ccccc2)[C@H](O)CN[C@H](C)c2ccccc2)ccc1O,–,–,–,6.45,–,6.42,< 6.30,6.52,–,–
C[C@@H](NC[C@@H](O)[C@H](Cc1ccccc1)NC(=O)c1cccc(S(=O)(=O)N2CCN(C)CC2)c1)c1ccccc1,–,–,–,7.01,908,–,6.86,–,–,–
C[C@@H](NC[C@@H](O)[C@H](Cc1ccccc1)NC(=O)c1ccc(C(=O)N2CCN(C)CC2)cc1)c1ccccc1,–,–,< 6.30,9.22,75,< 6.30,> 9.22,–,–,–
CCN(CC)Cc1cc(Nc2cccc(C(=O)N[C@@H](Cc3ccccc3)[C@H](O)CNC3CCCC3)c2)ccc1O,7.52,6.90,–,7.64,–,–,7.17,–,–,–
C[C@@H](NC[C@@H](O)[C@H](Cc1ccccc1)NC(=O)c1ccc(NC2CCN(C)CC2)cc1)c1ccccc1,8.15,7.80,–,8.40,76,< 6.30,7.92,> 8.11,–,–
CCCN(CCC)Cc1cc(C2CCC(NC[C@@H](O)[C@H](Cc3ccccc3)NC(=O)c3ccc(N4CCN(C)CC4)cc3)CC2)ccc1O (stereo not given in full),–,–,6.84,7.72,74,7.70,–,7.72,–,–
CCCN(CCC)Cc1cc(CNC[C@@H](O)[C@H](Cc2ccccc2)NC(=O)c2ccc(Nc3ccnc(C)c3)cc2)ccc1O,6.83,7.03,–,6.80,–,–,7.10,–,–,–
CCN(CC)Cc1cc(CNC[C@@H](O)[C@H](Cc2ccccc2)NC(=O)c2ccc(N3CCN(C)CC3)cc2)ccc1O,–,–,–,6.48,–,6.39,6.78,6.50,–,–
C[C@@H](NC[C@@H](O)[C@H](Cc1ccccc1)NC(=O)c1ccc(Nc2ccncc2)cc1)c1ccccc1,7.57,7.32,6.51,7.70,112,6.77,7.44,7.59,Active,Active
C[C@@H](NC[C@@H](O)[C@H](Cc1ccccc1)NC(=O)c1ccc(C(=O)N2CCCCC2)cc1)c1ccccc1,–,–,< 6.30,9.05,860,< 6.30,8.89,–,–,–
C[C@@H](NC[C@@H](O)[C@H](Cc1ccccc1)NC(=O)c1ccc(N(C)C2CCN(C)CC2)cc1)c1ccccc1,8.15,–,–,8.36,71,< 6.30,7.85,> 8.11,–,–
C[C@@H](NC[C@@H](O)[C@H](Cc1ccccc1)NC(=O)c1ccc(Nc2ccc(O)c(CN3CCCC3)c2)cc1)c1ccccc1,> 8.11,> 8.11,–,7.77,–,6.76,8.31,> 8.11,–,–
CCN(CC)Cc1cc(Nc2ccc(C(=O)N[C@@H](Cc3ccccc3)[C@H](O)CN[C@H](C)c3ccccc3)cc2)ccc1O,–,–,–,8.08,–,6.88,8.44,> 8.11,–,–
C[C@@H](NC[C@@H](O)[C@H](Cc1ccccc1)NC(=O)c1ccc(N(C)c2ccncc2)cc1)c1ccccc1,7.42,7.38,< 6.30,7.68,180,6.60,7.46,7.57,Active,Active
CCCN(CCC)Cc1cc(Nc2ccc(C(=O)N[C@@H](Cc3ccccc3)[C@H](O)CN[C@H](C)c3ccccc3)cc2)ccc1O,7.96,> 8.11,–,8.03,–,7.11,7.89,7.96,–,–
CCCN(CCC)C(=O)c1ccc(C(=O)N[C@@H](Cc2ccccc2)[C@H](O)CN[C@H](C)c2ccccc2)cc1,–,–,< 6.30,8.80,> 1250,< 6.30,8.19,–,–,–
Cc1cc(Nc2ccc(C(=O)N[C@@H](Cc3ccccc3)[C@H](O)CN[C@H](C)c3ccccc3)cc2)cc(C)n1,8.05,7.70,6.48,8.06,–,6.70,7.64,7.96,Active,Active
CCCN(CCC)C(=O)c1cccc(C(=O)N[C@@H](Cc2ccccc2)[C@H](O)CNC2CCCC2)c1,7.92,7.44,–,8.15,–,–,–,–,–,–
